In the library only some 3.5% were active in any assay of this set; here they are far more common.
APP 5'UTR act = activates APP 5'UTR luciferase reporter; SH-SY5Y APP 5'UTR luciferase reporter, luminescence; zero percent = DMSO vehicle wells; activation, % at 2 µM; 190,000 tested, 1% active;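 active means activation above a set limit, based on mean plus 3 SD of controls, cut at about 140% in these data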
NF-kB expr up = NF-kB expression increase, human neuronal cells; NF-kB reporter expression; stronger effect = higher value; fold change at 12.5 µM; 190,000 tested, 1.6% active; AID 1239; in the data active means fold change above about 3.3
Pf gamet viab = P. falciparum stage V gametocyte viability inhibition; 150,000 tested, 0.065% active; AID 743093; inhibition, % at 10.9 µM; P. falciparum stage V gametocytes, ATP luminescence, 24 h;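 active means inhibition above the mean plus 3 SD of compounds within the control limits, set per campaign, cut at about 38% in these data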
STAT1 activator = increases IFN-gamma driven STAT1 reporter signal; NIH 3T3 STAT1-luciferase reporter, luminescence; 100% = IFN-gamma alone, no compound; activation (% of control), % at 5.5 µM; 200,000 tested, 2.6% active;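 active means activation above the screen-wide mean activation plus 3 SD, cut at about 130% in these data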
FLuc stim CS = affects firefly luciferase, flagging false hits in luciferase stimulation screens | ATPlite luciferase biochemical, luminescence, 10 min; 0 = ATP-free wells, 1 = DMSO control | activation factor at 10 µM | 200,000 tested, under 10 active | AID 1027;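 active means luciferase activation factor, scaled between plate controls, of at least 2 with compound at 10 µM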
Target sequence (P08659 whole entry, looked up): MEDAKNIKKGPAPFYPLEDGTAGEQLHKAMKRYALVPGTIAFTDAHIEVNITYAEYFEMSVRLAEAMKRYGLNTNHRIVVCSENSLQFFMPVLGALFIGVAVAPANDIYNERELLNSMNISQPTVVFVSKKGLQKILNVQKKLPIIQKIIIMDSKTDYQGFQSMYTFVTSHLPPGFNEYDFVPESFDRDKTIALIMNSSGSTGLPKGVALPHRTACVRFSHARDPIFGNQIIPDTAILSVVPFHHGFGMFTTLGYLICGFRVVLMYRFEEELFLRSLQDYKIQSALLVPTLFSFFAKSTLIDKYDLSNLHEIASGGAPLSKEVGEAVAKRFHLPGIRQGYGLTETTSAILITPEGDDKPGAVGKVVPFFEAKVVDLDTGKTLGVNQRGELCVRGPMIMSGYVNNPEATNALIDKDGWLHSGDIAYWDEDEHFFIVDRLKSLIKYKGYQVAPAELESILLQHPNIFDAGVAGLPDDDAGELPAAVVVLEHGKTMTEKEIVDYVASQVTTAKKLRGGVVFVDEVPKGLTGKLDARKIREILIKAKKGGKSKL
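assay system = Luciferase/luciferin detection reagent, cell-free biochemical luciferase assay | also added = ATP substrate | times = 10 min post-reagent at room temperature | measured by = luminescence from luciferase reaction | measure = luciferase activation, seen as luminescence increase over controls | benchmarks = low control with PBS replacing ATP, high control enzyme plus ATP without compound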
FLuc inhib CS = Photinus pyralis luciferase inhibition counter-screen; ATPLite firefly luciferase biochemical luminescence, 10 min; inhibition, % at 10 µM; 200,000 tested, 1.5% active;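 active means inhibition above about 50% when tested at 10 µM, limit read from the data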
Each line names hits and unclear results; the compound was inactive in the other large screens.

O=C1N/C(=N\N=C\c2cccnc2)SC1Cc1ccc(SC(F)F)cc1 (stereo unspecified)	none
O=c1c2c3c(sc2ncn1/N=C/c1cccnc1)CCCC3	STAT1 activator 139
Cc1ccc(/C=N/Nc2nncc(-c3ccccc3)n2)o1	none
O=C(c1ccc(F)cc1)n1ccc(-c2cnc(-c3ccccc3)s2)n1	NF-kB expr up 3.6, STAT1 activator 136
O=C1c2cccc3c(N4CCCCC4)ccc(c23)C(=O)N1CCO	STAT1 activator 131
O=S(=O)(Nc1ccc(-c2nc3cccnc3s2)cc1)c1ccc(Cl)s1	STAT1 activator 131.4 (no result: Pf gamet viab)
Cc1ccc(N2C(=O)c3ccccc3C2O)nc1 (stereo unspecified)	FLuc inhib CS 80 (no result: Pf gamet viab)
Cc1ccc(S(=O)(=O)/N=C(\CCl)N2CCOCC2)cc1	none (no result: Pf gamet viab)
C=CCNc1nc2c(c(=O)[nH]c(=O)n2C)n1CCCc1ccccc1	none (no result: APP 5'UTR act, NF-kB expr up, STAT1 activator, FLuc stim CS, FLuc inhib CS)
CCSc1nnc2n(N)c(=O)c3ccccc3n12	none (no result: Pf gamet viab)
COC(=O)N/N=C/c1cc(C)n(-c2ccccc2)c1C	FLuc inhib CS 52.3 (no result: APP 5'UTR act)
Cc1ccc(CN=C2Nc3ccccc3CS2)cc1	APP 5'UTR act 143, NF-kB expr up 6.8, FLuc inhib CS 81
CN=c1scc(-c2ccc([N+](=O)[O-])cc2)n1/N=C/c1ccco1	APP 5'UTR act 196.4
CC(C)(C)c1ccc(S(=O)(=O)N2CCCC2C(=O)NC2=NCCS2)cc1 (stereo unspecified)	none
O=C(Nc1ccc(-c2noc(COc3ccccc3Cl)n2)cc1)c1ccco1	STAT1 activator 132
Cc1ccc(NC(=O)c2[nH]cnc2C(=O)NN)cc1	Pf gamet viab 39.6
COc1cccc(CNC(=O)C2CCN(S(=O)(=O)N3CCC4(CC3)OCCO4)CC2)c1	none
NC(=O)c1ccccc1N/C=C/C(=O)c1ccco1	STAT1 activator 134 (no result: Pf gamet viab)
CN(c1ccccc1)c1nccc(=O)[nH]1	none (no result: APP 5'UTR act, NF-kB expr up, STAT1 activator, FLuc stim CS, FLuc inhib CS)
CCCn1c(SCC(=O)Nc2ccc(S(=O)(=O)N(C)C)cc2)n[nH]c1=O	none
O=C(NN=C1CCC(=NNC(=O)c2ccccn2)CC1)c1ccccn1	APP 5'UTR act 171, STAT1 activator 138 (no result: Pf gamet viab)
O=c1c2ccccc2ncn1CCCOc1ccccc1[N+](=O)[O-]	STAT1 activator 128.9 (no result: Pf gamet viab)
Clc1ccccc1Cn1nnc(-c2cccs2)n1	STAT1 activator 143
Cc1ccsc1C(=O)OCC(=O)Nc1sccc1C(N)=O	STAT1 activator 132
Cc1cc(N2CCOCC2)ccc1/C=C1\NC(=O)N(CC(=O)Nc2ccc(F)cc2)C1=O	STAT1 activator 131.0
CC1Cc2c([nH]c3ccccc23)C(=O)N1 (stereo unspecified)	none (no result: APP 5'UTR act, NF-kB expr up, STAT1 activator, FLuc stim CS, FLuc inhib CS)
Cc1nn2cc(-c3ccc(N)cc3)nc2s1	STAT1 activator 139 (no result: Pf gamet viab)
CNC(=S)N/N=C/c1cccc(OCc2ccccc2F)c1	STAT1 activator 132, FLuc inhib CS 52
O=C(CSc1nc(-c2ccccc2)ns1)N1CCOCC1	STAT1 activator 142
COc1cccc(C(=O)NC(Cc2ccccc2)c2ccc3c(c2)OCCCO3)c1 (stereo unspecified)	none (no result: Pf gamet viab)
N/C(=N\OC(=O)c1ccco1)c1ccc(Cl)cc1	APP 5'UTR act 158.4, STAT1 activator 137.1 (no result: Pf gamet viab)
CCc1ccc(C(=O)COC(=O)c2cccnc2Cl)cc1	FLuc inhib CS 90.6
O=C(Nc1ccccc1)N1CC=C(c2ccccc2)CC1	STAT1 activator 145 (no result: Pf gamet viab)
COCCn1c(C)cc(C(=O)COC(=O)c2ccc(Br)o2)c1C	APP 5'UTR act 268.0, FLuc inhib CS 80.0
CC(=O)c1ccc(NC(=O)/C=C/c2ccc(C)cc2)cc1	none
COc1cc(NC(=O)COc2ccccc2[N+](=O)[O-])ccc1NC(=O)c1cccs1	STAT1 activator 141.2
CC(C)(C)c1ccc(-c2nc(C#N)c(NCc3ccncc3)o2)cc1	STAT1 activator 131 (no result: APP 5'UTR act, Pf gamet viab)
O=C(c1cc2cc(Br)ccc2o1)N1CCCCC1	STAT1 activator 134
CCOc1ccc(-n2c(C)cc(/C=C3/C(=N)N4C(=NC3=O)SN=C4S(C)(=O)=O)c2C)cc1	none
COC(=O)c1cc(-c2ccc(OC)cc2)on1	none
CS(=O)c1ccccc1-c1nc(-c2ccc(Cl)cc2)no1 (stereo unspecified)	STAT1 activator 138
N#C/C(=N\Nc1cccc(C(F)(F)F)c1)C(=O)c1csc(-c2cccnc2)n1	none (no result: APP 5'UTR act, NF-kB expr up, STAT1 activator, FLuc stim CS, FLuc inhib CS)
O=C(c1cccn2c(=O)c3ccc(Cl)cc3nc12)N1CCN(Cc2ccc3c(c2)OCO3)CC1	none (no result: Pf gamet viab)
Cc1cc(C)n(-c2nncn2/N=C/c2ccccc2F)n1	none (no result: Pf gamet viab)
O=c1[nH]nc(-c2ccccc2)c2ccccc12	none (no result: APP 5'UTR act, NF-kB expr up, STAT1 activator, FLuc stim CS, FLuc inhib CS)
c1cncc(-c2nc(-c3ccc4c(c3)OCO4)cs2)c1	STAT1 activator 143.2
CCC(=O)Nc1ccc2c(c1)OCCO2	none (no result: Pf gamet viab)
COc1ccc(NC(=S)c2ccc(N(C)C)cc2)cc1	APP 5'UTR act 135, STAT1 activator 149
O=C(NC1=NCCS1)c1cccc(F)c1	none (no result: APP 5'UTR act, NF-kB expr up, STAT1 activator, FLuc stim CS, FLuc inhib CS)
O=c1cc(C(F)(F)C(F)F)oc2ccccc12	none
Cc1ccc(/C(N)=N/OC(=O)c2cccc(F)c2)cc1	NF-kB expr up 4.59, STAT1 activator 136.7, FLuc inhib CS 61.0 (no result: Pf gamet viab)
C=CCOc1ccc(C(=O)CC)cc1OC	none
Cn1c(O)c(N=NC(=O)c2ccco2)c2ccccc21	APP 5'UTR act 176.4, FLuc inhib CS 64.3
O=[N+]([O-])c1cc(Cl)ccc1-c1nc(-c2ccncc2)no1	none
O=C(CN(C(=O)c1csnn1)c1cccc2ccccc12)NC1CCCC1	none
COC(=O)c1ccc(S(=O)(=O)NCCSc2nnc3c4ccccc4n(C)c3n2)cc1	none (no result: Pf gamet viab)
CN(C)c1ccc(C(O)Cc2nc3ccccc3n2C)cc1 (stereo unspecified)	none (no result: APP 5'UTR act, NF-kB expr up, STAT1 activator, FLuc stim CS, FLuc inhib CS)
O=[N+]([O-])c1ccc(Nc2nc(N/N=C\c3ccc4c(c3)OCO4)nc(N3CCCCC3)n2)cc1	none
O=C(COc1ccc(CO)cc1)Nc1ccc(F)cc1	none (no result: Pf gamet viab)
c1ccc(Nc2scc(-c3ccccc3)[n+]2Cc2ccco2)cc1	NF-kB expr up 3.4, STAT1 activator 143
CO/N=C/C1CCN(c2ncc(C(F)(F)F)cc2Cl)C1=O (stereo unspecified)	none (no result: Pf gamet viab)
CCOc1ccc(OCc2ccc(C(=O)N3CCOCC3)cc2)cc1	none
Cn1ccnc1COc1ccc(C=O)cc1	none (no result: APP 5'UTR act, NF-kB expr up, STAT1 activator, FLuc stim CS, FLuc inhib CS)
O=C(NCC1CCCO1)c1cc(-c2ccccc2)on1 (stereo unspecified)	NF-kB expr up 7.79, STAT1 activator 139.7 (no result: Pf gamet viab)
CCN(CC)c1ccc2cc(-c3nnc(-c4ccc(Br)cc4)o3)c(=O)oc2c1	none (no result: NF-kB expr up, Pf gamet viab, FLuc stim CS, FLuc inhib CS)
O=C(O)C(=O)/C(=C\c1ccccc1)c1ccc2ccccc2n1	STAT1 activator 144 (no result: Pf gamet viab)
O=C(Nc1ccccc1O)c1ccc(NS(=O)(=O)c2cccc3cccnc23)cc1	NF-kB expr up 11.8 (no result: Pf gamet viab)
CCOC(=O)c1cccc(NC(=O)c2cc3ccccc3o2)c1	none (no result: APP 5'UTR act, NF-kB expr up, STAT1 activator, FLuc stim CS, FLuc inhib CS)
C/C(=N\NC(=O)c1ccn(C)n1)c1cccc(NC(=O)c2ccc(C)s2)c1	FLuc inhib CS 73
O=C(CCN1C(=O)c2ccccc2C1=O)Nc1nc2ccccc2s1	none (no result: APP 5'UTR act)
Cc1ccc(COc2ccc(Br)cc2/C=N/O)cc1	STAT1 activator 135.4

Bioassay records deposited in PubChem by several laboratories.
